Data taken from ChEMBL document CHEMBL1821687, “Discovery, synthesis, and biological evaluation of novel SMN protein modulators” (J Med Chem, 2011).

Tests used:
[1] = target: Survival motor neuron protein (Homo sapiens) (UniProt Q16637); assay: Activation of SMN expressed in HEK293 cells assessed as rate of induction by SMN2-promotor driven luciferase reporter gene assay relative to basal level; type: cell-based; parameters: concentration or dose not given beside the values
Outline: (§1)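 HEK-293 cells stably carrying the SMN2 reporter construct, kept in DMEM with 10% FCS, glutamax, pyruvate, pen/strep and 200 µg/mL hygromycin, and assayed without hygromycin. 2,000 cells/well were plated and adhered overnight at 37 °C, 5% CO2. Compounds were added as a 7-point titration, 50 µM to 25 nM final, in 0.46% DMSO, for 30–36 h. OneGlo luminescence was normalized to 4.5 mM sodium butyrate (100%) and DMSO (0%).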

[2] = target: Survival motor neuron protein (Homo sapiens) (UniProt Q16637); assay: Activation of SMN expressed in HEK293 cells assessed as concentration required to reach 50% of maximum luciferase signal by SMN2-promotor driven luciferase reporter gene assay; type: cell-based; outline: as §1

Survival motor neuron protein (Homo sapiens), sequence (Q16637 whole entry): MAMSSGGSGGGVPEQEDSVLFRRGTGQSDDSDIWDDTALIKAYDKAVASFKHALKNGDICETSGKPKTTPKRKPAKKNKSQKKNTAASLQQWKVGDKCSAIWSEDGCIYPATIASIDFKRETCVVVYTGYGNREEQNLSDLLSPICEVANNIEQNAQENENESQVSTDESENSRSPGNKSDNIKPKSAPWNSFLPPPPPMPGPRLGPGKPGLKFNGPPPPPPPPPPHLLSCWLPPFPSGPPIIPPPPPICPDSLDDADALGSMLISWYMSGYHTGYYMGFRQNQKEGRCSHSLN

| SMILES | Activity [1] | Activity [2] |
| --- | --- | --- |
| N#CC1CCN(c2nc(-c3ccc(Br)cc3)cs2)CC1 | 78% | 30.7 µM |
| NC(=O)N1CCN(c2nc(-c3ccc(Br)cc3)cs2)CC1 | 89% | 12.2 µM |
| NC(=O)C1CCN(c2nc(-c3ccc(-c4ccccc4)cc3)cs2)CC1 | 58% | 24.4 µM |
| NC(=O)C1CCN(c2nc(-c3ccccc3F)cs2)CC1 | 274% | 2.44 µM |
| NC(=O)C1CCN(c2nc(-c3ccc(Cl)cc3)cs2)CC1 | 381% | 2.44 µM |
| NC(=O)C1CCN(c2nc(-c3ccccc3Cl)cs2)CC1 | 57% | 7.72 µM |
| CC(C)Oc1ccc(-c2csc(N3CCC(C(N)=O)CC3)n2)cc1 | 178% | 3.87 µM |
| NC(=O)C1CCN(c2nccc(-c3ccc(Br)cc3)n2)CC1 | 387% | 0.387 µM |
| NC(=O)C1CCN(c2ncc(-c3cccc(N4CCOCC4)c3)s2)CC1 | 275% | 2.44 µM |
| CC(=O)C1CCN(c2ncc(-c3cccc(N(C)C)c3)s2)CC1 | 224% | 3.07 µM |
| CN(C)c1cccc(-c2ccnc(N3CCC(C(N)=O)CC3)n2)c1 | 446% | 0.772 µM |
| NC(=O)C1CCN(c2nc(-c3ccc(Oc4ccccc4)cc3)cs2)CC1 | 240% | 4.87 µM |
| COc1cc(-c2csc(N3CCC(C(N)=O)CC3)n2)cc(OC)c1OC | 73% | 19.4 µM |
| NC(=O)C1CCN(c2nc(-c3ccc(C(F)(F)F)cc3)cs2)CC1 | 386% | 2.44 µM |
| Cc1ccc(-c2ccnc(N3CCC(C(N)=O)CC3)n2)cc1 | 444% | 0.387 µM |
| CC(=O)c1cccc(-c2csc(N3CCC(C(N)=O)CC3)n2)c1 | 356% | 3.87 µM |
| NC(=O)C1CCN(c2nc(-c3ccccc3)cs2)CC1 | 167% | 7.72 µM |
| NC(=O)C1CCN(c2ncc(-c3cccc(F)c3)s2)CC1 | 601% | 2.44 µM |

| SMILES | Activity [1] | Activity [2] |
| --- | --- | --- |
| NC(=O)C1CCN(c2ncc(-c3cccc(N4CCCCC4)c3)s2)CC1 | 565% | 1.54 µM |
| CN(C)c1cccc(-c2nccc(N3CCC(C(N)=O)CC3)n2)c1 | 306% | 12.2 µM |
| COc1ccc(-c2cnc(N3CCC(C(N)=O)CC3)s2)cc1OC | 209% | 9.72 µM |
| NC(=O)C1CCN(c2nc(-c3ccc4c(c3)OCCCO4)cs2)CC1 | 443% | 0.49 µM |
| NC(=O)C1CCN(c2ncc(-c3cccc(N4CCCC4)c3)s2)CC1 | 685% | 0.387 µM |
| CC(C)(C)c1ccc(-c2csc(N3CCC(C(N)=O)CC3)n2)cc1 | 243% | 3.87 µM |
| NC1CCN(c2nc(-c3ccc(Br)cc3)cs2)CC1 | 182% | 2.44 µM |
| CN(C)c1cccc(-c2cnc(N3CCC(C(N)=O)CC3)s2)c1 | 550% | 0.039 µM |
| NC(=O)C1CCN(c2nc(-c3ccc4c(c3)OCC4)cs2)CC1 | 401% | 12.2 µM |
| CN(C)c1cccc(-c2cc(N3CCC(C(N)=O)CC3)ncn2)c1 | 81% | 3.87 µM |
| NC(=O)C1CCN(c2nc(-c3cccc(F)c3)cs2)CC1 | 64% | 9.72 µM |
| NC(=O)C1CCN(c2nc(-c3ccc(OC(F)(F)F)cc3)cs2)CC1 | 297% | 3.07 µM |
| NC(=O)C1CCN(c2ncc(-c3ccc4c(c3)OCCO4)s2)CC1 | 424% | 0.097 µM |
| NC(=O)C1CCN(c2nc(-c3cccc4sc5ccccc5c34)cs2)CC1 | 369% | 30.7 µM |
| NC(=O)C1CCN(c2nc(-c3ccc4c(c3)OCCO4)cs2)CC1 | 459% | 0.77 µM |
| CC(=O)NC1CCN(c2nc(-c3ccc(Br)cc3)cs2)CC1 | -57% | 15.4 µM |
| O=C(NCCc1ccccc1)C1CCN(c2nc(-c3ccc(Br)cc3)cs2)CC1 | 32% | 6.13 µM |
| NC(=O)C1CCN(c2nc(-c3cccc([N+](=O)[O-])c3)cs2)CC1 | 20% | 3.87 µM |
